We go through 13 molecules from ChEMBL document CHEMBL4402610 (J Med Chem, 2020).

Test [1] deals with Human immunodeficiency virus 1. The test can be described thus: Antiviral activity against HIV1 LAI infected in human MT2 cells. In kind it is functional, organism-based. As to conditions: Human immunodeficiency virus 1, M:B_Lai.
The next test concerns the target Protease (Human immunodeficiency virus 1, UniProt Q9YQ12). Description: Inhibition of HIV-1 protease.
Test [2] is described as follows: Selectivity ratio of IC50 for antiviral activity against atazanavir resitant HIV1 harboring protease L23I/E34Q/K43I/M46I/I50L/G51A/L63P/A71V/V82A/T91A mutant infected in human MT4 cells to IC50 for antiviral activity against wild-type HIV1 NL4-3. In kind it is functional.
For test [3], the system named is Human immunodeficiency virus 1. Description: Antiviral activity against darunavir resistant HIV1 harboring protease P30 L10I/I15V/K20R/L24I/V32I/M36I/ M46L/L63P/K70Q/V82A/I84V/L89M mutant infected in human MT4 cells assessed as reduction in p24 Gag production. Format: functional, organism-based. The conditions noted are these: Human immunodeficiency virus 1, MT4. The method in brief: (§1)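 MT-4 cells (10^5/mL) were exposed to 100 TCID50s of each HIV-1 and treated with drug. Inhibition of p24 Gag protein production was the endpoint for EC50. PI-resistant variants had been selected in vitro by passaging HIV-1 NL4-3 in MT-4 cells under increasing PI (up to 5 μM). Assays were run in duplicate, and values are means of two independent experiments.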

Test [4] can be described thus: Selectivity ratio of IC50 for antiviral activity against lopinavir resistant HIV1 harboring protease L10F/V32I/M46I/I47A/A71V/I84V mutant infected in human MT4 cells to IC50 for antiviral activity against wild-type HIV1 NL4-3. Format: functional.
Test [5] is described as follows: Selectivity ratio of IC50 for antiviral activity against darunavir resistant HIV1 P30 harboring protease L10I/I15V/K20R/L24I/V32I/M36I/ M46L/L63P/K70Q/V82A/I84V/L89M mutant infected in human MT4 cells to IC50 for antiviral activity against wild-type HIV1 NL4-3. Format: functional.
For test [6], the system named is Human immunodeficiency virus 1. The test can be described thus: Antiviral activity against atazanavir resistant HIV1 harboring protease L23I/E34Q/K43I/M46I/I50L/G51A/L63P/A71V/V82A/T91A mutant infected in human MT4 cells assessed as reduction in p24 Gag production. Format: functional, organism-based. The conditions noted are these: Human immunodeficiency virus 1, MT4. The gist of the method:
as §1

Test [7] relates to Human immunodeficiency virus 1. Description: Antiviral activity against lopinavir resistant HIV1 harboring protease L10F/V32I/M46I/I47A/A71V/I84V mutant infected in human MT4 cells assessed as inhibition of p24 Gag production. Format: functional, organism-based. As to conditions: Human immunodeficiency virus 1, MT4. The gist of the method: as §1
For test [8], the system named is Human immunodeficiency virus 1. The test can be described thus: Antiviral activity against HIV1 NL4-3 infected in human MT4 cells assessed as reduction in p24 Gag protein production. As to conditions: Human immunodeficiency virus 1, NL4-3, MT4. In kind it is functional, organism-based.

Sequence of Protease (Q9YQ12 whole entry): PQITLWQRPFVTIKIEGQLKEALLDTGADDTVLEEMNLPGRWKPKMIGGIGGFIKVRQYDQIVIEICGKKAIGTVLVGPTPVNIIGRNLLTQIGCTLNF

Consider `CC(C)CN(C[C@@H](O)[C@H](Cc1cccc(F)c1)NC(=O)OC1C[C@@H]2CO[C@@H]3OC1C[C@H]23)S(=O)(=O)c1ccc2nc(NC3CC3)sc2c1` (stereo partly drawn), for which half-maximal inhibition in [1] (IC50) was put at 1.28 nM. Moreover, affinity on Protease was put at a Ki of 0.008 nM.

With `CC(C)CN(C[C@@H](O)[C@H](Cc1ccccc1)NC(=O)O[C@H]1C[C@H]2CO[C@H]3OC1C[C@@H]23)S(=O)(=O)c1ccc2nc(NC(C)C)oc2c1`, the results for the “Ratio IC50” value in test [2], in test [4] and in test [5] were 9.1, above 26 and 17, respectively. Further, the IC50 (commonly the point on the concentration scale where inhibition reaches its midpoint) is 0.3 nM in test [1]; 640 nM in test [3]; 350 nM in [6]; above 1000 nM in test [7]; 38 nM in test [8]. In addition, the Ki (as a rule, the dissociation constant of the complex between target and ligand, obtained from inhibition or displacement) at Protease was 0.047 nM.

Molecule `CC(C)CN(C[C@@H](O)[C@H](Cc1ccc(F)cc1)NC(=O)O[C@H]1C[C@H]2CO[C@H]3OC1C[C@@H]23)S(=O)(=O)c1ccc2nc(NC3CC3)sc2c1` returned an IC50 in test [1] of 0.4 nM. At Protease, the Ki was determined as 0.036 nM.

In turn, `CC(C)CN(C[C@@H](O)[C@H](Cc1ccccc1)NC(=O)OC1C[C@@H]2CO[C@@H]3OC1C[C@H]23)S(=O)(=O)c1ccc2nc(NC3CC3)sc2c1` (stereo partly drawn) gave an IC50 in test [1] of 3.3 nM. The molecule also came in with a Ki at Protease of 0.002 nM.

With `CC(C)CN(C[C@@H](O)[C@H](Cc1ccccc1)NC(=O)OC1C[C@@H]2CO[C@@H]3OC1C[C@H]23)S(=O)(=O)c1ccc2nc(NC(C)C)oc2c1` (stereo partly drawn), the IC50 in test [1] turned out to be 1.73 nM. The Ki at Protease was 0.006 nM.

In test [1], `COc1ccc(S(=O)(=O)N(CC(C)C)C[C@@H](O)[C@H](Cc2ccccc2)NC(=O)OC2C[C@@H]3CO[C@@H]4OC2C[C@H]34)cc1` (stereo partly drawn) showed a half-maximal inhibitory concentration (IC50) of 38 nM. For the same molecule, the Ki at Protease came to 0.008 nM.

With `CC(C)CN(C[C@@H](O)[C@H](Cc1ccc(F)cc1)NC(=O)OC1C[C@@H]2CO[C@@H]3OC1C[C@H]23)S(=O)(=O)c1ccc2nc(NC3CC3)sc2c1` (stereo partly drawn), it took 0.46 nM to reach half-maximal inhibition in [1] (IC50). In addition, on Protease, the inhibition constant Ki amounted to 0.002 nM.

`CC(C)CN(C[C@@H](O)[C@H](Cc1cc(F)cc(F)c1)NC(=O)O[C@H]1C[C@H]2CO[C@H]3OC1C[C@@H]23)S(=O)(=O)c1ccc2nc(NC3CC3)sc2c1`: in test [1], the IC50 is 2.25 nM. Moreover, the Ki at Protease is 0.007 nM.

Take `CC(C)CN(C[C@@H](O)[C@H](Cc1cc(F)cc(F)c1)NC(=O)OC1C[C@@H]2CO[C@@H]3OC1C[C@H]23)S(=O)(=O)c1ccc2nc(NC3CC3)sc2c1` (stereo partly drawn): the “Ratio IC50” value came to 6.3 in test [2], 127 in test [4] and 133 in test [5]. Further, the IC50 in [1] was determined as 0.086 nM; in test [3] it was 4.5 nM; in test [6] it was 0.21 nM; in test [7], 4.3 nM; in [8] it was 0.034 nM. On Protease, this molecule had a Ki of 0.054 nM.

As to `CC(C)CN(C[C@@H](O)[C@H](Cc1ccccc1)NC(=O)O[C@H]1C[C@H]2CO[C@H]3OC1C[C@@H]23)S(=O)(=O)c1ccc2nc(NC3CC3)sc2c1`, the concentration for half-maximal inhibition (IC50) in test [1] turned out to be 1.86 nM. This molecule also had a Ki on Protease of 0.027 nM.

As to `COc1ccc(S(=O)(=O)N(CC(C)C)C[C@@H](O)[C@H](Cc2ccccc2)NC(=O)O[C@H]2C[C@H]3CO[C@H]4OC2C[C@@H]34)cc1`, 71.7 nM corresponded to half-maximal inhibition in test [1] (IC50). At Protease, this molecule showed an inhibition constant Ki of 0.034 nM.

As to `COC(=O)N[C@H](C(=O)N[C@@H](Cc1ccccc1)[C@@H](O)CN(Cc1ccc(-c2ccccn2)cc1)NC(=O)[C@@H](NC(=O)OC)C(C)(C)C)C(C)(C)C` [ATAZANAVIR], the IC50 was above 1000 nM in test [3], above 1000 nM in [6], 430 nM in test [7] and 4 nM in [8]. For the same molecule, in [4], the “Ratio IC50” value was 107.

`CC(C)CN(C[C@@H](O)[C@H](Cc1cccc(F)c1)NC(=O)O[C@H]1C[C@H]2CO[C@H]3OC1C[C@@H]23)S(=O)(=O)c1ccc2nc(NC3CC3)sc2c1` gave an IC50 in [1] of 2.7 nM. For the same molecule, affinity at Protease was put at a Ki of 0.024 nM.
